Test results as given in ChEMBL document CHEMBL1127697, “New N alpha-guanidinobenzoyl derivatives of hirudin-54-65 containing stabilized carboxyl or phosphoryl groups on the side chain of phenylalanine-63” (1994).
Residues, ends and D or L forms follow the SMILES beside them.

Assays:
Type in all cases: functional
Rattus norvegicus [1] = test: Activated partial thromboplastin time at 60 min following intravenous administration in rats at a dose 8 mg/kg
In short: (§1)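 Sprague-Dawley rats (300–400 g) anesthetized with pentobarbital sodium (60 mg/kg ip). Peptide (1 mL) given iv via cannulated jugular vein. Carotid blood (1.5 mL) drawn 30 min before and at 1.5–60 min after dosing, then centrifuged 15 min at 3000g to platelet-poor plasma. APTT read on a coagulometer: plasma mixed with thromboplastin at 37 °C. Expressed as % of untreated animals; n = 4–6 independent experiments.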

Rattus norvegicus [2] = test: Activated partial thromboplastin time at 3 min following intravenous administration in rats at a dose 8 mg/kg; in short: as §1
Rattus norvegicus [3] = test: Activated partial thromboplastin time at 15 min following intravenous administration in rats at a dose 8 mg/kg; in short: as §1
Rattus norvegicus [4] = test: Activated partial thromboplastin time at 1.5 min following intravenous administration in rats at a dose 8 mg/kg; in short: as §1
Rattus norvegicus [5] = test: Activated partial thromboplastin time at 5 min following intravenous administration in rats at a dose 8 mg/kg; in short: as §1
Rattus norvegicus [6] = species on record: Rattus norvegicus; test: Concentration that doubles thrombin time (inhibition of fibrin clot) in rats
In short: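 Plasma was incubated 2 min at 37 °C with inhibitor or vehicle, then thrombin (1.5 NIH/mL) was added and clotting time read on a coagulometer. Value is the µM concentration that doubles thrombin time relative to the no-inhibitor control.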

Rattus norvegicus [7] = test: Activated partial thromboplastin time at 30 min following intravenous administration in rats at a dose 8 mg/kg; in short: as §1

| SMILES | Baseline (Rattus norvegicus [1]) [%] | Baseline (Rattus norvegicus [2]) [%] | Baseline (Rattus norvegicus [3]) [%] | Baseline (Rattus norvegicus [4]) [%] | Baseline (Rattus norvegicus [5]) [%] | Ctt2 (Rattus norvegicus [6]) [µM] | Baseline (Rattus norvegicus [7]) [%] |
| --- | --- | --- | --- | --- | --- | --- | --- |
| CC[C@H](C)[C@H](NC(=O)C1C2CCC(CC2)N1C(=O)[C@H](CCC(=O)O)NC(=O)[C@H](Cc1ccccc1)NC(=O)[C@H](CC(=O)O)NC(=O)CNC(=O)c1ccc(NC(=N)N)cc1)C(=O)N1CCC[C@H]1C(=O)N[C@@H](CCC(=O)O)C(=O)N[C@@H](CCC(=O)O)C(=O)N[C@@H](Cc1ccc(OP(=O)(O)O)cc1)C(=O)N[C@@H](CC(C)C)C(=O)N[C@H](CCC(=O)O)C(=O)O (stereo partly drawn) | 107 | 162 | 125 | 201 | 147 | 0.9 | 110 |
| CC[C@H](C)[C@H](NC(=O)C1C2CCC(CC2)N1C(=O)[C@H](CCC(=O)O)NC(=O)[C@H](Cc1ccccc1)NC(=O)[C@H](CC(=O)O)NC(=O)CNC(=O)c1ccc(NC(=N)N)cc1)C(=O)N1CCC[C@H]1C(=O)N[C@@H](CCC(=O)O)C(=O)N[C@@H](CCC(=O)O)C(=O)N[C@@H](Cc1ccc(O)cc1)C(=O)N[C@@H](CC(C)C)C(=O)N[C@H](CCC(=O)O)C(=O)O (stereo partly drawn) | 96 | 145 | 115 | 158 | 133 | 4.8 | 111 |
| CC[C@H](C)[C@H](NC(=O)C1C2CCC(CC2)N1C(=O)[C@H](CCC(=O)O)NC(=O)C(Cc1ccccc1)NC(=O)[C@H](CC(=O)O)NC(=O)CNC(=O)c1ccc(NC(=N)N)cc1)C(=O)N1CCC[C@H]1C(=O)N[C@@H](CCC(=O)O)C(=O)N[C@@H](CCC(=O)O)C(=O)N[C@H](Cc1ccc(CC(=O)O)cc1)C(=O)N[C@@H](CC(C)C)C(=O)N[C@H](CCC(=O)O)C(=O)O (stereo in doubt) | – | – | – | – | – | 50 | – |
| CC[C@H](C)[C@H](NC(=O)C1C2CCC(CC2)N1C(=O)[C@H](CCC(=O)O)NC(=O)[C@H](Cc1ccccc1)NC(=O)[C@H](CC(=O)O)NC(=O)CNC(=O)c1ccc(NC(=N)N)cc1)C(=O)N1CCC[C@H]1C(=O)N[C@@H](CCC(=O)O)C(=O)N[C@@H](CCC(=O)O)C(=O)N[C@@H](Cc1ccc(P(=O)(O)O)cc1)C(=O)N[C@@H](CC(C)C)C(=O)N[C@H](CCC(=O)O)C(=O)O (stereo partly drawn) | 187 | 225 | 200 | 252 | 217 | 2.8 | 181 |
| CC[C@H](C)[C@H](NC(=O)C1C2CCC(CC2)N1C(=O)[C@H](CCC(=O)O)NC(=O)[C@H](Cc1ccccc1)NC(=O)[C@H](CC(=O)O)NC(=O)CNC(=O)c1ccc(NC(=N)N)cc1)C(=O)N1CCC[C@H]1C(=O)N[C@@H](CCC(=O)O)C(=O)N[C@@H](CCC(=O)O)C(=O)N[C@@H](Cc1ccc(O)cc1P(=O)(O)O)C(=O)N[C@@H](CC(C)C)C(=O)N[C@H](CCC(=O)O)C(=O)O (stereo partly drawn) | 163 | 244 | 192 | 265 | 217 | 4 | 164 |
| CC[C@H](C)[C@H](NC(=O)C1C2CCC(CC2)N1C(=O)[C@H](CCC(=O)O)NC(=O)[C@H](Cc1ccccc1)NC(=O)[C@H](CC(=O)O)NC(=O)CNC(=O)c1ccc(NC(=N)N)cc1)C(=O)N1CCC[C@H]1C(=O)N[C@@H](CCC(=O)O)C(=O)N[C@@H](CCC(=O)O)C(=O)N[C@@H](Cc1ccc(CC(=O)O)cc1)C(=O)N[C@@H](CC(C)C)C(=O)N[C@H](CCC(=O)O)C(=O)O (stereo partly drawn) | 118 | 205 | 149 | 213 | 188 | 1 | 141 |
| CC[C@H](C)[C@H](NC(=O)C1C2CCC(CC2)N1C(=O)[C@H](CCC(=O)O)NC(=O)[C@H](Cc1ccccc1)NC(=O)[C@H](CC(=O)O)NC(=O)CNC(=O)c1ccc(NC(=N)N)cc1)C(=O)N1CCC[C@H]1C(=O)N[C@@H](CCC(=O)O)C(=O)N[C@@H](CCC(=O)O)C(=O)N[C@@H](Cc1ccc(O)cc1)C(=O)N[C@@H](CC(C)C)C(=O)O (stereo partly drawn) (HELM PEPTIDE1{[N=C(N)Nc1ccc(C(=O)[*:2])cc1].G.D.F.E.[O=C(C1C2CCC(CC2)N1[*:1])[*:2]].I.P.E.E.Y.L}$$$$V2.0) | 98 | 123 | 108 | 136 | 115 | 16.5 | 100 |
